{"source": "paper PMC5367588", "about": "(International Journal of Nanomedicine, 2017)", "key": {"[1]": {"test_system": "HepG2, MCF-7, and SW480 cells", "assay": "In vitro cytotoxicity", "assay_type": "cell-based", "conditions": "MTT assay, three cell lines, 48 h", "method_in_brief": "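Cells grown in RPMI 1640 or L-15 with 10% FBS were seeded at 5,000 cells/well and left to attach overnight. Graded concentrations of test compound were applied in quintuplicate for 48 h at 37°C and 5% CO2. MTT was added for 4 h and absorbance read at 490 nm. IC50 was taken as the concentration giving 50% growth inhibition; the assay was run three times.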"}, "[2]": {"assay": "Drug release from conjugates in phosphate-buffered saline", "assay_type": "physicochemical", "method_in_brief": "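Conjugate at 0.5 mg/mL final in 0.01 mol/L PBS at pH 3.0, 4.0, 5.0, 6.0 and 7.4, held at 37°C for 48 h. Supernatants were analysed by UPLC/MS in MRM mode using the 477.0/433.1 transition for the released ester.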"}, "[3]": {"assay": "In vivo pharmacokinetics and biodistribution", "design": "species or system tumor-bearing nude mice", "conditions": "for AUC0–inf / MRT0–inf: i.v. 5.0 mg/kg 10-HCPT injection or 35.1 mg/kg compound F solution, mice, n=6; for T2/1: blood circulation, i.v. single dose equal to 10-HCPT 5 mg/kg, tumor-bearing mice; for AUC(0-inf) / MRT inf: female, BALB/c (nude), mouse, iv, 5 mg/kg", "method_in_brief": "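Tumor-bearing nude mice (n=6 per group) got one i.v. dose of free parent drug 5 mg/kg or parent-equivalent conjugate. Orbital blood was taken from 10 min to 48 h, and heart, liver, spleen, lung, kidney, brain and tumor were collected. Plasma or saline tissue homogenate was hydrolysed with 0.1 N NaOH (37°C, 20 min), then neutralised with HCl. Camptothecin internal standard was added before acetonitrile extraction. Parent drug was quantified by UPLC/MS and PK parameters derived with software.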"}, "[4]": {"assay": "Water solubility of the prodrug", "assay_type": "physicochemical", "conditions": "prodrug relative to 10-HCPT"}, "[5]": {"assay": "Drug release from conjugates in plasma", "assay_type": "in vitro ADME, human", "conditions": "for amount of compound B released from the conjugate: plasma", "method_in_brief": "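Conjugate stock (5.0 mg/mL) was added to human serum to 0.5 mg/mL final, with camptothecin internal standard at 1.0 µg/mL final, at 37°C. Samples were taken from 0.5 to 48 h, protein-precipitated with acetonitrile, centrifuged, dried under N2 at 40°C and reconstituted in acetonitrile. Analysis was by UPLC/MS against serum standards of 0.5–1,000 ng/mL using the internal standard method.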"}, "[6]": {"assay": "Characterization of compound F self-assembly micelles", "assay_type": "physicochemical", "conditions": "in water"}, "[7]": {"test_system": "tumor-bearing nude mouse models", "assay": "In vivo antitumor efficacy", "design": "species or system mice", "conditions": "for tumor growth inhibition effect (TIR): tail vein injection, equivalent to 5.0 mg/kg 10-HCPT once a day for 14 days, n=8", "method_in_brief": "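Dosing began in tumor-bearing nude mice once tumors reached ~50–100 mm3; groups (n=8) were balanced for weight and tumor size. Mice received saline, commercial parent-drug injection 5.0 mg/kg, or conjugate 35.1 mg/kg (parent-equivalent 5.0 mg/kg) by tail vein once daily for 14 days. Tumor volume (a×b²/2) was measured every 2 days; toxicity was judged from behaviour and weight loss.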"}, "[8]": {"conditions": "once a day for 14 days, tail vein"}}}
{"compound": "5-carbonyl caproic acid", "values": [{"measurement": "cytotoxicity (in words)", "setting": "[1]", "value": "almost no cytotoxicity"}]}
{"compound": "10-HCPT-thiosemicarbazide-PEG2000-MeO conjugate [compound F]", "values": [{"measurement": "amount of compound B released from the conjugate", "setting": "[2]; PBS pH 5.0, 37°C, after 4 h", "value": "~100", "unit": "%"}, {"measurement": "amount of compound B released from the conjugate", "setting": "[2]; PBS pH 7.4, 37°C, after 1 h", "value": 2, "unit": "%"}, {"measurement": "amount of compound B released from the conjugate", "setting": "[2]; PBS pH 7.4, 37°C, after 4 h", "value": 8, "unit": "%"}, {"measurement": "amount of compound B released from the conjugate", "setting": "[2]; pH 7.4 PBS, after 48 h", "value": "< 30", "unit": "%"}, {"measurement": "stability (in words)", "setting": "[2]; phosphate-buffered saline (pH 7.4)", "value": "good stability"}, {"measurement": "AUC0–inf", "setting": "[3]; Heart", "value": "3,795.7±1,539.3 µg/L h"}, {"measurement": "MRT0–inf", "setting": "[3]; Heart", "value": "4.379 ± 1.171", "unit": "h"}, {"measurement": "AUC0–inf", "setting": "[3]; Kidney", "value": "1,260.4±585.8 µg/L h"}, {"measurement": "MRT0–inf", "setting": "[3]; Kidney", "value": "2.948 ± 0.548", "unit": "h"}, {"measurement": "AUC0–inf", "setting": "[3]; Liver", "value": "52,688.4±3,111.2 µg/L h"}, {"measurement": "MRT0–inf", "setting": "[3]; Liver", "value": "10.07 ± 0.957", "unit": "h"}, {"measurement": "AUC0–inf", "setting": "[3]; Lung", "value": "293,117.9±31,343.1 µg/L h"}, {"measurement": "MRT0–inf", "setting": "[3]; Lung", "value": "6.96 ± 0.178", "unit": "h"}, {"measurement": "AUC0–inf", "setting": "[3]; Plasma", "value": "173,410.1±13,824.5 µg/L h"}, {"measurement": "MRT0–inf", "setting": "[3]; Plasma", "value": "28.975 ± 1.238", "unit": "h"}, {"measurement": "AUC0–inf", "setting": "[3]; Spleen", "value": "8,993.1±1,534.3 µg/L h"}, {"measurement": "MRT0–inf", "setting": "[3]; Spleen", "value": "7.756 ± 1.518", "unit": "h"}, {"measurement": "AUC0–inf", "setting": "[3]; Tumor", "value": "162,823.9±19,289.2 µg/L h"}, {"measurement": "MRT0–inf", "setting": "[3]; Tumor", "value": "39.873 ± 4.549", "unit": "h"}, {"measurement": "T2/1", "setting": "[3]", "value": "10.516 ± 1.158", "unit": "h"}, {"measurement": "AUC0–inf in tumor relative to 10-HCPT solution", "setting": "[3]; tumor", "value": 7.76, "unit": "fold"}, {"measurement": "MRT0–inf in tumors compared with 10-HCPT solution", "setting": "[3]; tumor", "value": 4.31, "unit": "fold"}, {"measurement": "water solubility increase", "setting": "[4]", "value": "over 3,000 times"}, {"measurement": "cytotoxicity (in words)", "setting": "[1]", "value": "strongest cytotoxicity"}, {"measurement": "amount of compound B released from the conjugate", "setting": "[5]; 37°C, after 1 h", "value": 5, "unit": "%"}, {"measurement": "amount of compound B released from the conjugate", "setting": "[5]; 37°C, after 4 h", "value": 15, "unit": "%"}, {"measurement": "amount of compound B released from the conjugate", "setting": "[5]; after 48 h", "value": "< 30", "unit": "%"}, {"measurement": "stability (in words)", "setting": "[5]; rat plasma", "value": "good stability"}, {"measurement": "concentration at which conjugates self-assemble into micelles", "setting": "[6]", "value": 7500, "unit": "µg/mL"}, {"measurement": "body weight change (in words)", "setting": "[7]; [8]", "value": "did not cause significant loss of body weight"}, {"measurement": "tumor volume (in words)", "setting": "[7]; once a day for 14 days, tail vein, P<0.05", "value": "significantly smaller than that of the group treated with either saline or 10-HCPT solution"}, {"measurement": "tumor growth inhibition effect (TIR)", "setting": "[7]", "value": "82.66%±7.175"}]}
{"compound": "CC[C@@]1(O)C(=O)OCc2c1cc1n(c2=O)Cc2cc3cc(O)ccc3nc2-1", "note": "[10-HCPT, 10-Hydroxycamptothecin, reference compound]", "values": [{"measurement": "T2/1", "setting": "[3]", "value": "1.859 ± 1.385", "unit": "h"}, {"measurement": "AUC(0-inf)", "setting": "[3]; heart", "value": 11600, "unit": "ng·h/mL"}, {"measurement": "MRT inf", "setting": "[3]; heart", "value": "6.18 ± 1.5", "unit": "h"}, {"measurement": "AUC(0-inf)", "setting": "[3]; kidney", "value": 2090, "unit": "ng·h/mL"}, {"measurement": "MRT inf", "setting": "[3]; kidney", "value": "5.96 ± 1.09", "unit": "h"}, {"measurement": "AUC(0-inf)", "setting": "[3]; liver", "value": 28700, "unit": "ng·h/mL"}, {"measurement": "MRT inf", "setting": "[3]; liver", "value": "5.69 ± 0.845", "unit": "h"}, {"measurement": "AUC(0-inf)", "setting": "[3]; lung", "value": 130000, "unit": "ng·h/mL"}, {"measurement": "MRT inf", "setting": "[3]; lung", "value": "4.79 ± 0.648", "unit": "h"}, {"measurement": "AUC(0-inf)", "setting": "[3]; plasma", "value": 8410, "unit": "ng·h/mL"}, {"measurement": "MRT inf", "setting": "[3]; plasma", "value": "6.15 ± 0.964", "unit": "h"}, {"measurement": "AUC(0-inf)", "setting": "[3]; spleen", "value": 5040, "unit": "ng·h/mL"}, {"measurement": "MRT inf", "setting": "[3]; spleen", "value": "5.68 ± 0.771", "unit": "h"}, {"measurement": "AUC(0-inf)", "setting": "[3]; tumor", "value": 21000, "unit": "ng·h/mL"}, {"measurement": "MRT inf", "setting": "[3]; tumor", "value": "9.25 ± 1.03", "unit": "h"}, {"measurement": "body weight change (in words)", "setting": "[7]; [8]", "value": "significant body weight loss"}, {"measurement": "tumor growth inhibition effect (TIR)", "setting": "[7]", "value": "63.85%±5.233"}]}
